According to ChEMBL document CHEMBL1800004, “Discovery of 4-anilinofuro[2,3-b]quinoline derivatives as selective and orally active compounds against non-small-cell lung cancers” (J Med Chem, 2011):

Assays:
Format in all cases: functional
[1] = system: SF-268; test: Anticancer activity against human SF268 cells assessed as cell growth at 20 ug/mL after 48 hrs by SRB assay relative to control; settings: SF-268, 48 h, read-out: Activity
In short: (§1)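 Cells were inoculated and preincubated in microtiter plates. Compounds were dissolved in DMSO, diluted in culture medium, and tested at 20.0 and 4.0 μg/mL for 48 h. The end-point used sulforhodamine B protein staining, and growth was expressed as percent of untreated control cells.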

[2] = system: MCF7; test: Anticancer activity against human MCF7 cells assessed as cell growth at 4 ug/mL after 48 hrs by SRB assay relative to control; settings: MCF7, 48 h, read-out: Activity; in short: as §1
[3] = system: NCI-H460; test: Anticancer activity against human NCI-H460 cells assessed as cell growth at 20 ug/mL after 48 hrs by SRB assay relative to control; settings: NCI-H460, 48 h, read-out: Activity; in short: as §1
[4] = system: MCF7; test: Anticancer activity against human MCF7 cells assessed as cell growth at 20 ug/mL after 48 hrs by SRB assay relative to control; settings: MCF7, 48 h, read-out: Activity; in short: as §1
[5] = system: NCI-H460; test: Anticancer activity against human NCI-H460 cells assessed as cell growth at 4 ug/mL after 48 hrs by SRB assay relative to control; settings: NCI-H460, 48 h, read-out: Activity; in short: as §1
[6] = system: SF-268; test: Anticancer activity against human SF268 cells assessed as cell growth at 4 ug/mL after 48 hrs by SRB assay relative to control; settings: SF-268, 48 h, read-out: Activity; in short: as §1

| Structure (SMILES) | growth at 20 µg/mL [1] [%] | growth at 4 µg/mL [2] [%] | growth at 20 µg/mL [3] [%] | growth at 20 µg/mL [4] [%] | growth at 4 µg/mL [5] [%] | growth at 4 µg/mL [6] [%] |
| --- | --- | --- | --- | --- | --- | --- |
| COc1ccc2c(Nc3ccc(/C(C)=N/OCCCCN4CCOCC4)cc3)c3c(Cl)coc3nc2c1 | 99 | 96 | 20 | 5 | 87 | 110 |
| COc1ccc2c(Nc3ccc(C(N)=O)cc3)c3c(Cl)coc3nc2c1 |  | 90 | 77 | 66 | 96 |  |
| COc1ccc2c(Nc3ccc(/C(C)=N/OCCN(C)C)cc3)c3c(Cl)coc3nc2c1 | -1 | 51 | -1 | -2 | 74 | 102 |
| C/C(=N\OCCN1CCCCC1)c1ccc(Nc2c3ccccc3nc3occ(Cl)c23)cc1 | 31 | 121 | 3 | 26 | 101 | 120 |
| C/C(=N\OCCN1CCOCC1)c1ccc(Nc2c3ccccc3nc3occc23)cc1 | 32 | 120 | 23 | 56 | 108 | 121 |
| COc1ccc2c(Nc3ccc(/C(C)=N/OCCN4CCCC4)cc3)c3c(Cl)coc3nc2c1 | 5 | 55 | 5 | 1 | 53 | 102 |
| CNC(=O)c1ccc(Nc2c3ccc(OC)cc3nc3occ(Cl)c23)cc1 | 35 | 72 | 27 | 47 | 58 | 52 |
| COc1ccc2c(Nc3ccc(C(=O)NCCO)cc3)c3c(Cl)coc3nc2c1 | 100 | 96 | 82 | 74 | 98 | 103 |
| COc1ccc2c(Nc3ccc(C(=O)NCCCN(C)C)cc3)c3c(Cl)coc3nc2c1 | 71 | 91 | 36 | 72 | 92 | 94 |
| COc1ccc2c(Nc3ccc(C(=O)NCCN(C)C)cc3)c3c(Cl)coc3nc2c1 | 68 | 97 | 60 | 44 | 112 | 119 |
| COc1ccc2c(Nc3ccc(/C(C)=N/OCCN4CCOCC4)cc3)c3ccoc3nc2c1 | 92 | 76 | 44 | 25 | 96 | 110 |
| C/C(=N\OCCN1CCCCC1)c1ccc(Nc2c3ccccc3nc3occc23)cc1 | -3 | 114 | -1 | 3 | 99 | 96 |
| C/C(=N\OCCCN(C)C)c1ccc(Nc2c3ccccc3nc3occ(Cl)c23)cc1 | 1 | 61 | 1 | 1 | 52 | 66 |
| COc1ccc2c(Nc3ccc(/C(C)=N/OCCCN)cc3)c3ccoc3nc2c1 | 56 | 100 | 16 | 18 | 105 | 103 |
| COc1ccc2c(Nc3ccc(/C(C)=N/OCCN4CCCC4)cc3)c3ccoc3nc2c1 | 6 | 63 | 5 | 3 | 69 | 104 |
| C/C(=N\OCCN(C)C)c1ccc(Nc2c3ccccc3nc3occ(Cl)c23)cc1 | 2 | 70 | -1 | -3 | 68 | 71 |
| COc1ccc2c(Nc3ccc(S(N)(=O)=O)cc3)c3c(Cl)coc3nc2c1 |  | 90 | 17 | 33 | 97 |  |
| COc1ccc2c(Nc3ccc(/C(C)=N/OCCN4CCCCC4)cc3)c3ccoc3nc2c1 | 44 | 77 | 9 | 2 | 84 | 106 |

| Structure (SMILES) | growth at 20 µg/mL [1] [%] | growth at 4 µg/mL [2] [%] | growth at 20 µg/mL [3] [%] | growth at 20 µg/mL [4] [%] | growth at 4 µg/mL [5] [%] | growth at 4 µg/mL [6] [%] |
| --- | --- | --- | --- | --- | --- | --- |
| C/C(=N\OCCCCN1CCOCC1)c1ccc(Nc2c3ccccc3nc3occc23)cc1 | 2 | 76 | -1 | -2 | 118 | 125 |
| COc1ccc2c(Nc3ccc(/C(C)=N/OCCN4CCCCC4)cc3)c3c(Cl)coc3nc2c1 | 48 | 56 | 3 | -1 | 67 | 112 |
| COc1ccc2c(Nc3ccc(/C(C)=N/OCCN(C)C)cc3)c3ccoc3nc2c1 | 1 | 67 | -1 | -1 | 75 | 91 |
| C/C(=N\OCCN1CCOCC1)c1ccc(Nc2c3ccccc3nc3occ(Cl)c23)cc1 | 32 | 112 | 16 | 54 | 107 | 121 |
| C/C(=N\OCCN(C)C)c1ccc(Nc2c3ccccc3nc3occc23)cc1 | -5 | 59 | 0 | 0 | 94 | 81 |
| NS(=O)(=O)c1ccc(Nc2c3ccccc3nc3occ(Cl)c23)cc1 | 96 | 91 | 79 | 90 | 86 | 98 |
| C/C(=N\OCCN1CCCC1)c1ccc(Nc2c3ccccc3nc3occ(Cl)c23)cc1 | -3 | 86 | -1 | -2 | 69 | 86 |
| COc1ccc2c(Nc3ccc(/C(C)=N/OCCCN(C)C)cc3)c3ccoc3nc2c1 | 3 | 59 | 5 | 2 | 82 | 90 |
| NC(=O)c1ccc(Nc2c3ccccc3nc3occ(Cl)c23)cc1 | 97 | 93 | 97 | 92 | 97 | 97 |
| COc1ccc2c(Nc3ccc(/C(C)=N/OCCCN)cc3)c3c(Cl)coc3nc2c1 | 48 | 101 | 8 | 3 | 91 | 109 |
| COc1ccc2c(Nc3ccc(/C(C)=N/OCCCCN4CCOCC4)cc3)c3ccoc3nc2c1 | 44 | 83 | 21 | 75 | 89 | 110 |
| COc1ccc2c(Nc3ccc(/C(C)=N/OCCN4CCOCC4)cc3)c3c(Cl)coc3nc2c1 | 108 | 85 | 68 | 37 | 97 | 104 |
| COc1ccc2c(Nc3ccc(/C(C)=N/OCCCN(C)C)cc3)c3c(Cl)coc3nc2c1 | 1 | 66 | 4 | 1 | 66 | 103 |
| C/C(=N\OCCCN(C)C)c1ccc(Nc2c3ccccc3nc3occc23)cc1 | 0 | 84 | 7 | 22 | 52 | 62 |
| C/C(=N\OCCCCN1CCOCC1)c1ccc(Nc2c3ccccc3nc3occ(Cl)c23)cc1 | 3 | 75 | 3 | -3 | 91 | 115 |
| O=C(O)c1ccc(Nc2c3ccccc3nc3occ(Cl)c23)cc1 | 73 | 62 | 81 | 61 | 89 | 80 |
| C/C(=N\OCCN1CCCC1)c1ccc(Nc2c3ccccc3nc3occc23)cc1 | -3 | 64 | 1 | 6 | 54 | 66 |
